# Source: PubChem BioAssay
# AHR activator = human AHR activation. 320,000 tested, 2.5% active. activation, % at 5 µM. P35869. AHR-responsive luciferase reporter cells, luminescence; in the data active = activation above about 47%;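 also: 0% = vehicle wells and 100% = reference agonist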
# ABCB6 inh 2 = blocks the human ABCB6 transporter | Q9NP58 | K562-ABCB6 porphyrin accumulation, flow cytometry, 1 h; stronger effect = lower value | fluorescence ratio to DMSO, % at 10 µM | 360,000 tested, 0.19% active;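 active = fluorescence ratio to DMSO below 75%, the collection mean minus 3 SD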;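 also: signal is porphyrin accumulated inside mitochondria; 100% equals median channel fluorescence of DMSO control wells; lower ratio means ABCB6 inhibition with less porphyrin fluorescence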
# GAA850 FXN act = activators of GAA850 frataxin (FXN) promoter | AID 540364 | 360,000 tested, 0.56% active | activation, % at 6 µM | HEK293 lucGAA850 FXN promoter luciferase reporter, 24 h; percent of 10 µM SAHA response;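 active = activation above the average of all compounds screened plus 3 SD, cutoff fixed separately per campaign, cut at about 7.5% in these data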;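 also: 0% = DMSO wells and 100% = 10 µM SAHA wells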
# STAT3 act = activators of IL-6 induced STAT3 signaling; U3A cells, IL-6 STAT3-luciferase reporter, luminescence; 100% = signal with IL-6 EC80 alone; activation (% of control), % at 5.6 µM; 190,000 tested, 0.91% active;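 active = activation above the screen-wide mean of compound activation plus 3 SD, cut at about 130% in these data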;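 also: 0% = background luminescence of wells with medium and substrate only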
#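 Test system: STAT3-luciferase reporter U3A cells; Detection: reporter luminescence signal; Times: 1 h compound pre-exposure, 6 h IL-6 stimulation, 37 °C; Benchmarks: IL-6-only high control; Also added: IL-6 stimulus at 33 ng/mL final.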
# * hit, by the source's call; x = no result shown; ! = not active in a repeat. Shown are actives, neighbours in structure and some others; about 3.3% of the full set was active somewhere.
SMILES,AHR activator,ABCB6 inh 2,GAA850 FXN act,STAT3 act
Cc1ccc(-n2[nH]c(=O)c(-c3ccccn3)c2C)cc1,26,102,-8,25
COC(=O)C1=CO[C@@H](O[C@@H]2O[C@H](CO)[C@@H](O)[C@H](O)[C@H]2O)C2C1C=C[C@@]2(O)CO (stereo not given in full),1,101,0,x
O=C(Nc1ccc(C(=O)O)cc1)/C(=C\c1ccc(F)cc1)NC(=O)c1ccco1,0,103,-1,x
CC[n+]1c(/C=C/Nc2ccccc2)oc2ccccc21,109*,277,0,84
CC(=O)Nc1nc2cc3c(cc2s1)OCCO3,6,100,7,x
O=C(NCc1ccc2c(c1)OCO2)C1(S(=O)(=O)c2ccccc2)CC1,70*,88,0,101
Cc1sc2nc(CSC(C)C(=O)N(C)CC(=O)Nc3ccccc3C(F)(F)F)[nH]c(=O)c2c1C (stereo not given),3,106,1,x
N#Cc1c(NC(=O)/C=C/c2ccco2)sc2c1CCCC2,1,103,4,154*
O=C(Cn1nc(-c2ccc(Cl)cc2)ccc1=O)NCc1ccc2c(c1)OCO2,54*,98,1,100
Cc1ccc(C(=O)Nc2nc3ccccc3s2)s1,79*,105,-2,70
Cc1cc(SCC(=O)N/N=C/c2ccc(O)cc2O)c(C)cc1Br,1,89,-3,73
CSCCC(NC(=O)c1ccccc1Cl)C(=O)NNC(=O)c1ccccc1O (stereo not given),58*,97,1,x
CC(=O)N1CCN(c2ccccc2NC(=O)c2cc(Br)ccc2Cl)CC1,20,96,-1,99
CC(=O)c1ccc(S(=O)(=O)N2CCN(CC(=O)Nc3ccnn3C3CCCC3)CC2)cc1,x,92,1,x
CN1CCN(c2ccc(NC(=O)c3ccc(-c4ccccc4F)o3)cc2)CC1,64*,98,4,x
O=C(Nc1nccs1)c1ncc(Cl)c(Cl)c1Cl,47*,96,0,x
CCOC(=O)C1=C[C@@H](CC)N(S(=O)(=O)c2ccc(C)cc2)[C@H]1c1cccs1,x,99,x,x
CCc1nnc(NC(=O)c2oc3ccccc3c2COC(C)C)s1,74*,100,2,x
CCCC(=O)Nc1cccc(Oc2nc(C)cc(C)c2C#N)c1,58*,96,1,100
CC(=O)Nc1ccc(N=Cc2c(O)c3ccccc3oc2=O)cc1,x,95,2,x
O=C(NC(=S)Nc1nc2c(s1)CCCC2)c1ccc(C(=O)c2ccccc2)cc1,10,97,2,90
N/C(Cc1nc(-c2ccc(Br)cc2)cs1)=N\O,54*,102,2,105
CCN(CC)C(=O)COCc1cc(-c2ccc3c(c2)OCO3)on1,10,92,3,x
Cc1[nH]c2ccc3ccccc3c2c(=O)c1C/C=C/Cl,47*,97,0,x
Cc1ccc(CNC(=O)Cn2cnc3c(OCc4ccccc4)ncnc32)o1,0,102,0,x
SMILES,AHR activator,ABCB6 inh 2,GAA850 FXN act,STAT3 act
COc1ccc(C(=O)NCCNc2nc3cc(C)c(C)cc3cc2C)cc1,63*,95,4,x
O=C(N/N=C/c1ccc(-c2ccccc2[N+](=O)[O-])o1)[C@H]1C[C@@H]1c1ccccc1,69*,101,0,108
O=C(COC(=O)c1ncc(Cl)c(Cl)c1Cl)NCCc1ccccc1,-1,105,2,x
COC(=O)c1nn(-c2nc(-c3cccc(OC)c3)cc(C(F)(F)F)n2)cc1[N+](=O)[O-],0,99,2,105
COc1ccc(-c2csc(N(CCCN(C)C)C(=O)c3ccc(Br)cc3)n2)cc1,1,94,-1,x
O=C(Nc1ccc(Cl)cc1Cl)c1cc2ccccc2o1,15,101,2,x
CCOc1ccccc1NC(=O)NNC(=O)c1ccc2ccccc2c1,49*,96,0,x
Cc1ccc(-c2csc3nc(C)n(N)c(=O)c23)o1,55*,98,4,97
COc1cccc(-c2cc(C(F)(F)F)n3nc(N)nc3n2)c1,68*,97,4,94
Cc1[nH]c2ccccc2c1/C=N/NC(=O)c1ccc(N)cc1,19,103,3,x
CCOCCCNCc1cccc(OC)c1,-1,101,-1,102
COCCn1c(SCC(=O)Nc2ccc(NC(C)=O)cc2)nc2c([nH]c3ccccc32)c1=O,74*,99,1,x
CCOc1ccc2c(c1)C(c1cccs1)=NNC(c1cccnc1)=N2,27,96,1,101
Cn1c(C(O)c2ccc(Br)cc2)nc(Cl)c1Cl (stereo not given),61*,89,1,x
CN(Cc1cn(-c2ccccc2)nc1-c1ccc2c(c1)OCO2)Cc1nccn1C,48*,93,0,102
Cc1cc(NC(=O)Nc2cccc(C)c2C)no1,52*,102,-1,82
O=C(CN(Cc1ccccc1Cl)C(=O)c1csnn1)NCCc1ccccc1,3,87,1,x
FCCCOc1ccc(-c2ccnc(-c3ccccc3)n2)cc1,52*,98,3,88
Nc1c(N2CCCCC2)c2ccccc2oc1=O,7,100,5,105
Oc1ccc(C2C(c3ccccc3)=NN=C(c3ccc(Cl)cc3)N2O)c(O)c1 (stereo not given),48*,109,0,91
CC/C(O)=C1\C(=O)CC(c2ccccc2)CC1=NCCC(=O)O (stereo not given),-2,92,1,86
c1ccc(C2Nc3ccccc3-c3nc4ccccc4n32)cc1 (stereo not given),41,95,6,96
CC(=O)c1cccc(Nc2nc(-c3cccnc3)cs2)c1,x,100,5,x
CCn1c(=O)cc(OCC(=O)NCc2ccco2)c2ccccc21,24,92,-2,91
O=C(NC(=S)Nc1ccc(NC(=O)c2cccs2)cc1)c1cc2ccccc2o1,2,99,-2,100
SMILES,AHR activator,ABCB6 inh 2,GAA850 FXN act,STAT3 act
CCOC(=O)c1c(NC(=S)Nc2ccc(Cl)cc2)sc(C)c1C,x,103,-1,110
Cc1cc2ccccn2c1C(=O)Nc1ccccc1,60*,101,1,134*
COc1cccc(NC(=O)c2cc3cccc(OC)c3o/c2=N\O)c1,63*,x,x,x
COc1ccc(NC(=O)c2cc(-c3ccncc3)nc3ccccc23)c(OC)c1,56*,99,0,x
Cc1ccc(Nc2nc(N)nc(CSc3nccn3C)n2)c(C)c1,48*,94,4,109
NNc1ncnc2c1cnn2-c1ccccc1,61*,96,2,109
Oc1[nH]c2ccc(Br)cc2c1N=Nc1ccc(C(F)(F)F)cn1,64*,111,0,112
CCc1onc(C)c1C(=O)Nc1ccc2c(c1)OCO2,58*,107,-1,103
